Reference: ChEMBL document CHEMBL1641413, “Identification of 3-sulfonylindazole derivatives as potent and selective 5-HT(6) antagonists” (Bioorg Med Chem, 2011)
Active and inactive are the calls of the source. No cut-off for these calls is given here.

Key:
[1] = molecular target: T1, 5-hydroxytryptamine receptor 6 (Homo sapiens, UniProt P50406); experiment: Displacement of [3H]-LSD from cloned human 5-HT6 receptor expressed in human HeLa cells; assay type: cell-based
Outline: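 Radioligand displacement of [³H]-LSD from cloned human 5-HT6 receptors stably expressed in HeLa cells; compounds tested as HCl salts; Ki values determined in triplicate.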

[2] = molecular target: T1, 5-hydroxytryptamine receptor 6; experiment: Antagonist activity at cloned human 5-HT6 receptor expressed in human HeLa cells assessed as inhibition of 5HT-induced cyclic AMP formation; assay type: functional, cell-based
[3] = molecular target: T2, 5-hydroxytryptamine receptor 1A (Homo sapiens, UniProt P08908); experiment: Binding affinity to 5-HT1A receptor
T2 sequence (P08908 whole entry): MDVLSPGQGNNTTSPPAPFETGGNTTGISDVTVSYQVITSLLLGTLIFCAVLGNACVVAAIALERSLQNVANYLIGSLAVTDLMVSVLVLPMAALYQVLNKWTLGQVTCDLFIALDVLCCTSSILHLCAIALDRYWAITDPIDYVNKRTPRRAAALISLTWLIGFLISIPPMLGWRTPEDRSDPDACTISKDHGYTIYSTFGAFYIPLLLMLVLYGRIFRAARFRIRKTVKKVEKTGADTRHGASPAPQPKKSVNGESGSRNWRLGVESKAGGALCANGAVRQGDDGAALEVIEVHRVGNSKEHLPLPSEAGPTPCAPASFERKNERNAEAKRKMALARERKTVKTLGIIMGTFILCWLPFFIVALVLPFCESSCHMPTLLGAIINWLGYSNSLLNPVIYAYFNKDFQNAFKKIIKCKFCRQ

[4] = molecular target: 5-hydroxytryptamine receptor 1B (Homo sapiens, UniProt P28222); experiment: Binding affinity to 5-HT1B receptor
[5] = molecular target: 5-hydroxytryptamine receptor 1D (Homo sapiens, UniProt P28221); experiment: Binding affinity to 5-HT1D receptor
[6] = molecular target: T3, 5-hydroxytryptamine receptor 2B (Homo sapiens, UniProt P41595); experiment: Binding affinity to 5-HT2B receptor
[7] = molecular target: T4, 5-hydroxytryptamine receptor 2C (Homo sapiens, UniProt P28335); experiment: Binding affinity to 5-HT2C receptor
T4 sequence (P28335 whole entry): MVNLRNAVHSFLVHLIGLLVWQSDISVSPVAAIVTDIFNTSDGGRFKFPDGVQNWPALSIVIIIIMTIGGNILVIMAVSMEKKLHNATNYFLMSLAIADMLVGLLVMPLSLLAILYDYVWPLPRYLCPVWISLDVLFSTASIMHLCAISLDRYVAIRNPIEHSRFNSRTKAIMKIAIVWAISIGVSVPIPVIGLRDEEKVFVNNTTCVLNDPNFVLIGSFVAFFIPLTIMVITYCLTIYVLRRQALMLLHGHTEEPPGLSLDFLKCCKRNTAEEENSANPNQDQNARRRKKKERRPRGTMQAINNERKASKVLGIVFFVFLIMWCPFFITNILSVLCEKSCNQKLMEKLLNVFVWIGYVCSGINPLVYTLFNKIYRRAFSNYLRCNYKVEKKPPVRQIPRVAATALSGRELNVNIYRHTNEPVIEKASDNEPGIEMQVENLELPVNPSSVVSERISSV

[8] = molecular target: 5-hydroxytryptamine receptor 7 (Homo sapiens, UniProt P34969); experiment: Binding affinity to 5-HT7 receptor
[9] = molecular target: T5, Alpha-2A adrenergic receptor (Homo sapiens, UniProt P08913); experiment: Binding affinity to adrenergic alpha2A receptor
T5 sequence (P08913 whole entry): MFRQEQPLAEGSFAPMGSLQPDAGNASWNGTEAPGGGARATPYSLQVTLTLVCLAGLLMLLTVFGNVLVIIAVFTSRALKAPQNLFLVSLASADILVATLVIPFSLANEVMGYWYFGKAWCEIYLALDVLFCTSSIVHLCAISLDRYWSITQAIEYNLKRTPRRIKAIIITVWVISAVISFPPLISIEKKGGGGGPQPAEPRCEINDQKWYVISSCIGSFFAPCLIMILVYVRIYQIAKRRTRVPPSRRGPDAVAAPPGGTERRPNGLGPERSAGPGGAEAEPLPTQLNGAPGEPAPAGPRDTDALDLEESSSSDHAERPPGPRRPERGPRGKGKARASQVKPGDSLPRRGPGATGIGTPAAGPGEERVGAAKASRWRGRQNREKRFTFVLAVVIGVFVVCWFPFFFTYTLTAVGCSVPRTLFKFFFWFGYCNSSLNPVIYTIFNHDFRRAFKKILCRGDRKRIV

[10] = molecular target: D(2) dopamine receptor (Homo sapiens, UniProt P14416); experiment: Binding affinity to dopamine D2 receptor
[11] = molecular target: T3, 5-hydroxytryptamine receptor 2B; experiment: Agonist activity at 5-HT2B receptor at 0.1 nM to 10 uM by FLIPR assay; assay type: functional
[12] = Solubility of the compound in water; assay type: physicochemical
[13] = Half life in rat microsomes; assay type: ADME, Microsome
[14] = Half life in human microsomes; assay type: ADME, Microsome
[15] = Binding affinity to P-glycoprotein
[16] = % bound in plasma; assay type: ADME, cell-free; details: read-out: PPB
[17] = tested on: Rattus norvegicus; experiment: Cognitive enhancing effect in rat assessed as inhibition of scopolamine-induced memory deficit at 10 mg/kg, po by novel object recognition test; assay type: functional, organism-based; parameters: dose 10 mg/kg
Outline: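 Rats given compound orally at 10 mg/kg; scopolamine-induced memory deficit assessed in a novel object recognition assay.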

D(2) dopamine receptor, sequence (P14416 whole entry): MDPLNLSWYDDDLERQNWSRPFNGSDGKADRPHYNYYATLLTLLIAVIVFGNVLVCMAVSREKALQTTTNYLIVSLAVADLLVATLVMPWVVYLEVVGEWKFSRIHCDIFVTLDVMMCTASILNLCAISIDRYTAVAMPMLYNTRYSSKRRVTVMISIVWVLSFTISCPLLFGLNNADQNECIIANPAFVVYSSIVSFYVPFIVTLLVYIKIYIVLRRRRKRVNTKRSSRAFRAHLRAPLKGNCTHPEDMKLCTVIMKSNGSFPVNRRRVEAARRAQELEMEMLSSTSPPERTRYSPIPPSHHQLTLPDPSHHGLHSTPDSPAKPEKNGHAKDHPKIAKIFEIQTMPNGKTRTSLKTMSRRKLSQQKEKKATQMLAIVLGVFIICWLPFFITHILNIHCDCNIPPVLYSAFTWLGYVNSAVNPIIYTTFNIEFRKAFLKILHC
5-hydroxytryptamine receptor 1D, sequence (P28221 whole entry): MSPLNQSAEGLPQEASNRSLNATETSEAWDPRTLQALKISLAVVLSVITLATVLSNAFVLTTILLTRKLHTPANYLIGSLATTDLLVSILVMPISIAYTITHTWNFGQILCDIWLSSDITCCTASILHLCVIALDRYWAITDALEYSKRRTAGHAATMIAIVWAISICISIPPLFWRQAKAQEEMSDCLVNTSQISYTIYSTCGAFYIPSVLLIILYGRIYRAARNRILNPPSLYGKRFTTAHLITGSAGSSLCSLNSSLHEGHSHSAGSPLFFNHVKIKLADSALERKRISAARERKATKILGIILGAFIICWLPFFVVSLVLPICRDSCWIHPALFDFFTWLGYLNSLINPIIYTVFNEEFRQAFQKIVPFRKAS
T3 sequence (P41595 whole entry): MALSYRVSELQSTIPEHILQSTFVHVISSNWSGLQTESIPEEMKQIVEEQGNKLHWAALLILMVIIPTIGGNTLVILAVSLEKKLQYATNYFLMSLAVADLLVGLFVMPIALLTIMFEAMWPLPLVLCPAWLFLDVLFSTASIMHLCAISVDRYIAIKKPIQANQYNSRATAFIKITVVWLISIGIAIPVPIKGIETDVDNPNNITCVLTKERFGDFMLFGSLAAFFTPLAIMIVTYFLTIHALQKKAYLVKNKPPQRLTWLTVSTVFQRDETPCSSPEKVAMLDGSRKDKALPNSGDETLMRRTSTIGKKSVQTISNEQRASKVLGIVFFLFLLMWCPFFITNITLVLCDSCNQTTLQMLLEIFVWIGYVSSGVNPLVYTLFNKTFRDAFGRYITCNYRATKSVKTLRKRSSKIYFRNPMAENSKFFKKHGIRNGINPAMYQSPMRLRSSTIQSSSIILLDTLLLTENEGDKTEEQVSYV
T1 sequence (P50406 whole entry): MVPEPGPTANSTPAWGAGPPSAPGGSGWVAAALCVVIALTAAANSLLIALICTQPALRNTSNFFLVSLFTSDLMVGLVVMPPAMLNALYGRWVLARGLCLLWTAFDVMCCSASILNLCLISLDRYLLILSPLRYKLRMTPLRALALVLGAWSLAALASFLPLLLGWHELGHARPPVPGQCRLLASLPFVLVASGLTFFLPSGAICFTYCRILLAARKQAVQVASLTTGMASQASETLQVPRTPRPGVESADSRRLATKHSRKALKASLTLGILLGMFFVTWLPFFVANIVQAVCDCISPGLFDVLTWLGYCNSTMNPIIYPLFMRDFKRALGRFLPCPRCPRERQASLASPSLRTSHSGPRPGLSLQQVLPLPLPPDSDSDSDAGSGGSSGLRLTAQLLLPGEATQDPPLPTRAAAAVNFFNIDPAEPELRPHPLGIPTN
5-hydroxytryptamine receptor 1B, sequence (P28222 whole entry): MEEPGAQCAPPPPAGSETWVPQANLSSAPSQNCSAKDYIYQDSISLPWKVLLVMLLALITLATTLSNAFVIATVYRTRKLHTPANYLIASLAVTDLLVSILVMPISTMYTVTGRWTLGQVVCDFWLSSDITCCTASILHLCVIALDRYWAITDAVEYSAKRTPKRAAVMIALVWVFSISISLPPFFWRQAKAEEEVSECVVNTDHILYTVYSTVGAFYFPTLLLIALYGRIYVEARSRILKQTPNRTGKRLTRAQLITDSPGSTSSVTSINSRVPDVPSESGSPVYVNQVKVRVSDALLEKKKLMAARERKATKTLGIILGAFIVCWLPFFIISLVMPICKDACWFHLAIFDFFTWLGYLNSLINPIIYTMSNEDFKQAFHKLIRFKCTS
5-hydroxytryptamine receptor 7, sequence (P34969 whole entry): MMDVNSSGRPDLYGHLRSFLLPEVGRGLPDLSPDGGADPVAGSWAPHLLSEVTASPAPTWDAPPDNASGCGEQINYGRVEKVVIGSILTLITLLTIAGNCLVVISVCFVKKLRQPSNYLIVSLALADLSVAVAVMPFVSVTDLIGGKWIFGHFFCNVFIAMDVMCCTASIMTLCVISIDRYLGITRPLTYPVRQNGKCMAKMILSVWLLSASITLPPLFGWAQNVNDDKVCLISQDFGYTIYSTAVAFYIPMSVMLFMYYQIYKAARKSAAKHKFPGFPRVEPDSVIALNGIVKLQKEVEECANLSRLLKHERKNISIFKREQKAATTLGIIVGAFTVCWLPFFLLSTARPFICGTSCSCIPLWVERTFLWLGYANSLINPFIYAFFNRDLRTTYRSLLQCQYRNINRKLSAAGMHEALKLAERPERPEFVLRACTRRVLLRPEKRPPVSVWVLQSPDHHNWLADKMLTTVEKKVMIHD

## Cl.O=S(=O)(c1cccc2ccccc12)c1n[nH]c2ccc(NC3CCNCC3)cc12
[1]
  Ki: 0.0007 µM
[2]
  IC50: 0.015 µM
[3]
  Ki: > 5 µM
[4]
  Ki: > 5 µM
[5]
  Ki: > 5 µM
[6]
  Ki: 0.675 µM
[7]
  Ki: > 5 µM
[8]
  Ki: 3.97 µM
[9]
  Ki: > 5 µM
[10]
  Ki: > 5 µM
[11]
  Activity: inactive
[12]
  solubility: > 0.1 mg/mL
[13]
  half-life: > 30 min
[14]
  half-life: > 30 min
[15]
  Activity: inactive
[16]
  fraction unbound: > 0.2
[17]
  inhibition: Active

## Cl.NCCC(=O)Nc1ccc2[nH]nc(S(=O)(=O)c3cccc4ccccc34)c2c1
[1]
  Ki: 0.0015 µM
[2]
  IC50: 0.0038 µM
[3]
  Ki: > 5 µM
[4]
  Ki: > 5 µM
[5]
  Ki: > 5 µM
[6]
  Ki: 0.344 µM
[7]
  Ki: 0.573 µM
[8]
  Ki: > 5 µM
[9]
  Ki: > 5 µM
[10]
  Ki: > 5 µM
[11]
  Activity: inactive
[12]
  solubility: > 0.1 mg/mL
[13]
  half-life: > 30 min
[14]
  half-life: > 30 min
[15]
  Activity: inactive
[16]
  fraction unbound: > 0.2

## O=S(=O)(c1cccc2ccccc12)c1n[nH]c2c(NCC3CCNCC3)cccc12
[1]
  Ki: 0.017 µM
[2]
  IC50: 0.087 µM
[16]
  fraction unbound: > 0.2

## COc1ccc(S(=O)(=O)c2n[nH]c3ccc(NC4CCNCC4)cc23)cc1
[1]
  Ki: 0.0098 µM
[2]
  IC50: 0.126 µM
[16]
  fraction unbound: > 0.2

## O=S(=O)(c1cccc2ccccc12)c1n[nH]c2cccc(NC3CCNCC3)c12
[1]
  Ki: 0.0028 µM
[2]
  IC50: 0.056 µM
[16]
  fraction unbound: > 0.2

## NCCNc1cccc2c(S(=O)(=O)c3cccc4ccccc34)n[nH]c12
[1]
  Ki: 0.017 µM
[2]
  IC50: 0.093 µM
[16]
  fraction unbound: > 0.2

## Cl.O=S(=O)(c1cccc(Cl)c1)c1n[nH]c2ccc(NC3CCNCC3)cc12
[1]
  Ki: 0.001 µM
[2]
  IC50: 0.012 µM
[3]
  Ki: 0.455 µM
[4]
  Ki: 1.66 µM
[5]
  Ki: 0.41 µM
[6]
  Ki: 0.155 µM
[7]
  Ki: 2.43 µM
[8]
  Ki: 3.22 µM
[9]
  Ki: > 5 µM
[10]
  Ki: > 5 µM
[11]
  Activity: inactive
[12]
  solubility: > 0.1 mg/mL
[13]
  half-life: > 30 min
[14]
  half-life: > 30 min
[15]
  Activity: inactive
[16]
  fraction unbound: > 0.2

## CN(C)CCN(C)Cc1ccc2[nH]nc(S(=O)(=O)c3cccc4ccccc34)c2c1
[1]
  Ki: 0.014 µM
[2]
  IC50: 0.091 µM
[16]
  fraction unbound: > 0.2

## NCCC(=O)Nc1ccc2c(S(=O)(=O)c3cccc4ccccc34)n[nH]c2c1
[1]
  Ki: 0.024 µM
[2]
  IC50: 0.456 µM
[16]
  fraction unbound: > 0.2

## CC(N)CNc1ccc2[nH]nc(S(=O)(=O)c3cccc4ccccc34)c2c1 (centres undefined)
[1]
  Ki: 0.0014 µM
[2]
  IC50: 0.03 µM
[16]
  fraction unbound: > 0.2

## NCCNc1ccc2[nH]nc(S(=O)(=O)c3cccc4ccccc34)c2c1
[1]
  Ki: 0.0067 µM
[2]
  IC50: 0.013 µM
[16]
  fraction unbound: > 0.2

## CC(C)c1ccc(S(=O)(=O)c2n[nH]c3ccc(NC4CCNCC4)cc23)cc1.Cl
[1]
  Ki: 0.001 µM
[2]
  IC50: 0.014 µM
[3]
  Ki: 0.859 µM
[4]
  Ki: 2.73 µM
[5]
  Ki: 1.5 µM
[6]
  Ki: 1.76 µM
[7]
  Ki: 1.77 µM
[8]
  Ki: > 5 µM
[9]
  Ki: > 5 µM
[10]
  Ki: > 5 µM
[11]
  Activity: inactive
[12]
  solubility: > 0.1 mg/mL
[13]
  half-life: > 30 min
[14]
  half-life: > 30 min
[15]
  Activity: inactive
[16]
  fraction unbound: > 0.2

## O=S(=O)(c1ccc(F)cc1)c1n[nH]c2ccc(NC3CCNCC3)cc12
[1]
  Ki: 0.0063 µM
[2]
  IC50: 0.118 µM
[16]
  fraction unbound: > 0.2

## CCN(CC)CCC(=O)Nc1cccc2c(S(=O)(=O)c3cccc4ccccc34)n[nH]c12
[1]
  Ki: 0.027 µM
[2]
  IC50: 0.137 µM
[16]
  fraction unbound: > 0.2

## O=S(=O)(c1cccc2ccccc12)c1n[nH]c2ccc(NC3CCCNC3)cc12 (centres undefined)
[1]
  Ki: 0.0017 µM
[2]
  IC50: 0.095 µM
[16]
  fraction unbound: > 0.2

## Cl.O=S(=O)(c1ccc2ccccc2c1)c1n[nH]c2ccc(NC3CCNCC3)cc12
[1]
  Ki: 0.0006 µM
[2]
  IC50: 0.016 µM
[3]
  Ki: 4.35 µM
[4]
  Ki: > 5 µM
[5]
  Ki: > 5 µM
[6]
  Ki: 0.675 µM
[7]
  Ki: > 5 µM
[8]
  Ki: > 5 µM
[9]
  Ki: > 5 µM
[10]
  Ki: > 5 µM
[11]
  Activity: inactive
[12]
  solubility: > 0.1 mg/mL
[13]
  half-life: > 30 min
[14]
  half-life: > 30 min
[15]
  Activity: inactive
[16]
  fraction unbound: > 0.2

## O=S(=O)(c1cccc2ccccc12)c1n[nH]c2cccc(NCC3CCNCC3)c12
[1]
  Ki: 0.0095 µM
[2]
  IC50: 0.021 µM
[16]
  fraction unbound: > 0.2

## NCCNc1ccc2c(S(=O)(=O)c3cccc4ccccc34)n[nH]c2c1
[1]
  Ki: 0.017 µM
[2]
  IC50: 0.087 µM
[16]
  fraction unbound: > 0.2

## O=S(=O)(c1ccc(C(F)(F)F)cc1)c1n[nH]c2ccc(NC3CCNCC3)cc12
[1]
  Ki: 0.0015 µM
[2]
  IC50: 0.027 µM
[16]
  fraction unbound: > 0.2

## O=S(=O)(c1ccc(Cl)cc1)c1n[nH]c2ccc(NC3CCNCC3)cc12
[1]
  Ki: 0.0023 µM
[2]
  IC50: 0.044 µM
[16]
  fraction unbound: > 0.2

## O=S(=O)(c1cccc2ccccc12)c1n[nH]c2ccc(CN3CCNCC3)cc12
[1]
  Ki: 0.00024 µM
[2]
  IC50: 0.019 µM
[16]
  fraction unbound: > 0.2
